The target in test [1] is Focal adhesion kinase 1 (Homo sapiens) (UniProt Q05397). Nature of the test: Binding affinity to wild-type human partial length FAK (D402 to R696 residues) expressed in bacterial expression system assessed as residual binding level at 1 uM by Kinomescan method relative to control.
The target in test [2] is Serine/threonine-protein kinase TBK1 (Homo sapiens) (UniProt Q9UHD2). As to the kind of experiment: Binding affinity to wild-type human full length TBK1 (M1 to L729 residues) expressed in mammalian expression system assessed as residual binding level at 1 uM by Kinomescan method relative to control. An outline of the steps:
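KinomeScan, an active site-directed competition binding panel of 468 kinases. The test compound was at 1 μM. The readout is remaining kinase binding as a percentage of the DMSO control. Scores above 35% were treated as weak binding and not listed.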

Test [3] deals with Serine/threonine-protein kinase Chk1 (Homo sapiens) (UniProt O14757). As to the kind of experiment: Binding affinity to wild-type human partial length CHEK1 (M1 to G289 residues) expressed in bacterial expression system assessed as residual binding level at 1 uM by Kinomescan method relative to control.
Test [4] relates to Tyrosine-protein kinase ABL1 (Homo sapiens), P00519 [F317I]. Nature of the test: Binding affinity to human phosphorylated ABL1 F317I mutant (S229 to K512 residues) expressed in mammalian expression system assessed as residual binding level at 1 uM by Kinomescan method relative to control. An outline of the steps:
(§1)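 KinomeScan active site-directed competition binding panel (468 kinases), compound tested at 1 μM. Result expressed as remaining kinase signal versus DMSO control (percent of control).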

Test [5] has as its target Microtubule-associated serine/threonine-protein kinase 1 (Homo sapiens) (UniProt Q9Y2H9). As to the kind of experiment: Binding affinity to wild-type human partial length MAST1 (S346 to V730 residues) expressed in mammalian expression system assessed as residual binding level at 1 uM by Kinomescan method relative to control. Put shortly: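 Active-site-directed competition binding panel of 468 kinases (KinomeScan), compound at 1 μM. The read-out is kinase remaining bound, given as a percentage of the DMSO control. […]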

In test [6] the target is Serine/threonine-protein kinase LATS2 (Homo sapiens) (UniProt Q9NRM7). As to the kind of experiment: Binding affinity to wild-type human partial length LATS2 (Q641 to V1088 residues) expressed in mammalian expression system assessed as residual binding level at 1 uM by Kinomescan method relative to control.
In test [7] the target is Serine/threonine-protein kinase pim-2 (Homo sapiens) (UniProt Q9P1W9). As to the kind of experiment: Binding affinity to wild-type human partial length PIM2 (M1 to E291 residues) expressed in bacterial expression system assessed as residual binding level at 1 uM by Kinomescan method relative to control.
In test [8] the target is Phosphatidylinositol 4,5-bisphosphate 3-kinase catalytic subunit alpha isoform (Homo sapiens) (UniProt P42336). As to the kind of experiment: Binding affinity to wild-type human partial length PIK3CA (R108 to N1068 residues) expressed in mammalian expression system assessed as residual binding level at 1 uM by Kinomescan method relative to control.
For test [9], the target named is High affinity nerve growth factor receptor (Homo sapiens) (UniProt P04629). Nature of the test: Binding affinity to wild-type human partial length TRKA (G475 to G790 residues) expressed in mammalian expression system assessed as residual binding level at 1 uM by Kinomescan method relative to control.
Test [10] concerns the target Insulin-like growth factor 1 receptor (Homo sapiens) (UniProt P08069). As to the kind of experiment: Binding affinity to wild-type human partial length IGF1R (L972 to D1294 residues) expressed in bacterial expression system assessed as residual binding level at 1 uM by Kinomescan method relative to control.
The next test has as its system Mus musculus. As to the kind of experiment: In vivo inhibition of SRC in C57B6 mouse assessed as reduction in phosphorylation of SRC Y416 at 5 mg/kg, ip measured after 2 to 4 hrs by Western blot analysis. Format: functional, organism-based. Put shortly: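 Adult C57B6 mice, n = 2 per condition, dosed intraperitoneally 5 mg/kg three times every 12 h; vehicle 5% DMSO/95% D5W. Spleens taken 2 or 4 h after the final dose and lysed in M-PER with protease/phosphatase inhibitors. Lysates blotted for phospho-SRC Y416, total SRC and β-actin.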
On the technique in general: A western blot detects proteins with antibodies after separation by electrophoresis.

The target in test [11] is Myosin light chain kinase, smooth muscle (Homo sapiens) (UniProt Q15746). As to the kind of experiment: Binding affinity to wild-type human full length MYLK (M854 to E1845 residues) expressed in mammalian expression system assessed as residual binding level at 1 uM by Kinomescan method relative to control. An outline of the steps:
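Active-site-directed competition binding panel (KinomeScan) covering 468 kinases. Test agent was screened at 1 μM. The read-out is the remaining kinase signal expressed relative to a DMSO control. Scores above 35%, taken as weak binding, were not reported.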

The target of test [12] is Fibroblast growth factor receptor 2 (Homo sapiens) (UniProt P21802). Nature of the test: Binding affinity to wild-type human partial length FGFR2 (D457 to E769 residues) expressed in bacterial expression system assessed as residual binding level at 1 uM by Kinomescan method relative to control.
Test [13] concerns the target MAP/microtubule affinity-regulating kinase 4 (Homo sapiens) (UniProt Q96L34). As to the kind of experiment: Binding affinity to wild-type human partial length MARK4 (K29 to G340 residues) expressed in bacterial expression system assessed as residual binding level at 1 uM by Kinomescan method relative to control.
In test [14] the test system is Receptor-type tyrosine-protein kinase FLT3 (Homo sapiens), P36888 [UNDEFINED MUTATION]. Nature of the test: Binding affinity to human partial length FLT3 ITD mutant expressed in bacterial expression system assessed as residual binding level at 1 uM by Kinomescan method relative to control. An outline of the steps:
as §1

Test [15] deals with Hepatocyte growth factor receptor (Homo sapiens), P08581 [M1250T]. As to the kind of experiment: Binding affinity to human partial length MET M1250T mutant (D1010 to S1367 residues) expressed in bacterial expression system assessed as residual binding level at 1 uM by Kinomescan method relative to control. Put shortly:
as §1

Test [16] addresses Phosphatidylinositol 4,5-bisphosphate 3-kinase catalytic subunit gamma isoform (Homo sapiens) (UniProt P48736). Nature of the test: Binding affinity to wild-type human partial length PIK3CG (S144 to A1102 residues) expressed in mammalian expression system assessed as residual binding level at 1 uM by Kinomescan method relative to control.
Test [17] has as its system Tyrosine-protein kinase ABL1 (Homo sapiens), P00519 [M351T]. As to the kind of experiment: Binding affinity to human phosphorylated ABL1 M351T mutant (S229 to K512 residues) expressed in mammalian expression system assessed as residual binding level at 1 uM by Kinomescan method relative to control. Put shortly:
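Active-site-directed KinomeScan competition binding panel covering 468 kinases, compound tested at 1 μM. Each readout is the kinase signal remaining with compound, expressed as a percentage of the DMSO control. […]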

In test [18] the target is Dual specificity protein kinase TTK (Homo sapiens) (UniProt P33981). Nature of the test: Binding affinity to wild-type human partial length TTK (N505 to V798 residues) expressed in bacterial expression system assessed as residual binding level at 1 uM by Kinomescan method relative to control. An outline of the steps:
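Active site-directed competition binding panel (KinomeScan, 468 kinases). Test compound at 1 μM. Read-out is kinase binding remaining versus DMSO control, expressed as percent of control. Scores above 35% are treated as weak binding.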

Activity calls are given as the source filed them. No cut-off for these calls is given here.

Chain of Fibroblast growth factor receptor 2 (Homo sapiens) (P21802 22-821 limits assumed): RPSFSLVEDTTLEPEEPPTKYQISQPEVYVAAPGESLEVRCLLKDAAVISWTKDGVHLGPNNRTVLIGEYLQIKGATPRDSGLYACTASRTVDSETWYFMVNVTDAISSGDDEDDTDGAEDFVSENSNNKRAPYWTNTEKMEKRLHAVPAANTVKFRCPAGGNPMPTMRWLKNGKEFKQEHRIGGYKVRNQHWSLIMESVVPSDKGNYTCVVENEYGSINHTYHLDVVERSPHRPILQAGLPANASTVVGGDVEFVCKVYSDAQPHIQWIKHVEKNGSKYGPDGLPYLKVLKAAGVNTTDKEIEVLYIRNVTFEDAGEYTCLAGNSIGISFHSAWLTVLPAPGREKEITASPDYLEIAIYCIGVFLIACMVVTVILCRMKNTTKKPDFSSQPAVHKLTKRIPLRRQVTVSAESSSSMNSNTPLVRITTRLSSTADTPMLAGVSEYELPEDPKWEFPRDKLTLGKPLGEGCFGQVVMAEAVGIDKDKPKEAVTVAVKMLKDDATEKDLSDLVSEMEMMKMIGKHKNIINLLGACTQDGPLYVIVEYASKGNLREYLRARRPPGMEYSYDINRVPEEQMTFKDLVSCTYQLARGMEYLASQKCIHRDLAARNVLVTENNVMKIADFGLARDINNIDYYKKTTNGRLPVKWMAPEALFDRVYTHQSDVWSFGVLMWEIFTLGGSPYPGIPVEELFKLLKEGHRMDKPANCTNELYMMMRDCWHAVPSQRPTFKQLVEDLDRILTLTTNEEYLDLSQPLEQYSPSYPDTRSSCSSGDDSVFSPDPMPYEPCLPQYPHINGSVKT
Chain of Phosphatidylinositol 4,5-bisphosphate 3-kinase catalytic subunit gamma isoform (Homo sapiens) (P48736 whole entry, looked up, the tested form may be a part, canonical isoform): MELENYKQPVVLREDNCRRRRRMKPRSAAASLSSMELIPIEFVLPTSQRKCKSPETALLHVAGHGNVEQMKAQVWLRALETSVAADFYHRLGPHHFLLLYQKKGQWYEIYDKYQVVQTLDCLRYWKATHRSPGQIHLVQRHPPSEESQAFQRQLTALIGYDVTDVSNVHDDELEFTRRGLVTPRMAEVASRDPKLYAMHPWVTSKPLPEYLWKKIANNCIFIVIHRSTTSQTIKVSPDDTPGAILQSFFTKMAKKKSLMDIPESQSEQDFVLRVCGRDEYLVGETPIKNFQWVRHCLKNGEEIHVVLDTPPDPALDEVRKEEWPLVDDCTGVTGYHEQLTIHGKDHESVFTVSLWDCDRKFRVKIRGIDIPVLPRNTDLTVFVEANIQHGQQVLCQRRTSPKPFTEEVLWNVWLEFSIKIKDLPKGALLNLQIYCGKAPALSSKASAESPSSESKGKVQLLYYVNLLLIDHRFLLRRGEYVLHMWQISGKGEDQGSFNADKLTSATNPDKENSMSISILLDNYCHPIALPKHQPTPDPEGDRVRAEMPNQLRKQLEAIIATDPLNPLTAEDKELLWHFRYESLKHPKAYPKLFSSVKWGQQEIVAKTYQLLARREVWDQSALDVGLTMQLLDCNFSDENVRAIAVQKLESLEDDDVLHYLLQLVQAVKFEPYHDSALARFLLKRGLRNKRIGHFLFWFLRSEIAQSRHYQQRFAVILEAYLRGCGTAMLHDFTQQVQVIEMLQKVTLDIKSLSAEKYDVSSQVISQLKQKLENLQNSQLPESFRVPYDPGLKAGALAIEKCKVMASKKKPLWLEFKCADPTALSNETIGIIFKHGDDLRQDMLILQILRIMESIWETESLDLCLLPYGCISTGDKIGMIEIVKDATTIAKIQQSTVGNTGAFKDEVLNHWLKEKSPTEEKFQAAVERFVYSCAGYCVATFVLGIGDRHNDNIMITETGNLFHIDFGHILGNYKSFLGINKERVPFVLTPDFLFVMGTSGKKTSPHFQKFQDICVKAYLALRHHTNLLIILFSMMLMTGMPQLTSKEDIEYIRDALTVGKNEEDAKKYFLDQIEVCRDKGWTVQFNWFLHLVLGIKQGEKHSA
Chain of Serine/threonine-protein kinase LATS2 (Homo sapiens) (Q9NRM7 whole entry, the tested form may be a part): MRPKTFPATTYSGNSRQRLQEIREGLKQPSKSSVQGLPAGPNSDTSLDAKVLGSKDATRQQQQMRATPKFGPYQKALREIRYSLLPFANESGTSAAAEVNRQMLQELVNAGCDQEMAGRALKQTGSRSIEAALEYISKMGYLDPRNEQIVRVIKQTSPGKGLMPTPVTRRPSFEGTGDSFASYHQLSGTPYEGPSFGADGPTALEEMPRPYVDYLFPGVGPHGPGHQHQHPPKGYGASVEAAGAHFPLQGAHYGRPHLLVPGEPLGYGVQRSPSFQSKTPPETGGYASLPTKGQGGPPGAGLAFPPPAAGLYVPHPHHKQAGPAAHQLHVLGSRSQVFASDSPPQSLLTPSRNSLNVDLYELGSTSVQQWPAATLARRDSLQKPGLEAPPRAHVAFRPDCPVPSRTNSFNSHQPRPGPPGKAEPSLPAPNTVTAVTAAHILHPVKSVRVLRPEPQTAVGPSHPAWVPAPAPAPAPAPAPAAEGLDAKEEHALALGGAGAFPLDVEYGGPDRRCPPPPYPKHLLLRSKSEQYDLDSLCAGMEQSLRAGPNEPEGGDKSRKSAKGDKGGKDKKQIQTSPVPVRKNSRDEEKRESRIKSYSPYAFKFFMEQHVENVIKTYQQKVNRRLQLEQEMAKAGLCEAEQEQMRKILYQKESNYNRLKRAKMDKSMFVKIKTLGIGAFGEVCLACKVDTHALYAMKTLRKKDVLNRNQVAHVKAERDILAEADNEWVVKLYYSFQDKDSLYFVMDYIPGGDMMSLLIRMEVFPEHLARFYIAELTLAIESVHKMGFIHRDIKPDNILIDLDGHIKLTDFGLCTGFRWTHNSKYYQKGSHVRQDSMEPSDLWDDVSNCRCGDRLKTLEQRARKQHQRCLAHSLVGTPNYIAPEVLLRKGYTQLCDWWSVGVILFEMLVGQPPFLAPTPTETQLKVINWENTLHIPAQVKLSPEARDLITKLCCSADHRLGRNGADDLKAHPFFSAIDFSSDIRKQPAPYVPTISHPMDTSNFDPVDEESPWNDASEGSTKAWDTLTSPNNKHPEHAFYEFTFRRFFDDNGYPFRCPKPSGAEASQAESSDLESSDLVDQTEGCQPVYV
Chain of Serine/threonine-protein kinase pim-2 (Homo sapiens) (Q9P1W9 whole entry, looked up, the tested form may be a part, canonical isoform): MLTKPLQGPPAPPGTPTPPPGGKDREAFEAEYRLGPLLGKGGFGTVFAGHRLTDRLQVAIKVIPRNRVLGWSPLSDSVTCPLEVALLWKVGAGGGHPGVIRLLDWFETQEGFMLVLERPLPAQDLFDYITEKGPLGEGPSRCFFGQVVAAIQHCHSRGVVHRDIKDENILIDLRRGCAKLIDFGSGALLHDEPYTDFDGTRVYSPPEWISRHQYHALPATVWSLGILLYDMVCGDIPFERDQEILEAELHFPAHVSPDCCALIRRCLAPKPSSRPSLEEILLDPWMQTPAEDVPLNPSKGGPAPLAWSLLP
Chain of Serine/threonine-protein kinase Chk1 (Homo sapiens) (O14757 whole entry, the tested form may be a part): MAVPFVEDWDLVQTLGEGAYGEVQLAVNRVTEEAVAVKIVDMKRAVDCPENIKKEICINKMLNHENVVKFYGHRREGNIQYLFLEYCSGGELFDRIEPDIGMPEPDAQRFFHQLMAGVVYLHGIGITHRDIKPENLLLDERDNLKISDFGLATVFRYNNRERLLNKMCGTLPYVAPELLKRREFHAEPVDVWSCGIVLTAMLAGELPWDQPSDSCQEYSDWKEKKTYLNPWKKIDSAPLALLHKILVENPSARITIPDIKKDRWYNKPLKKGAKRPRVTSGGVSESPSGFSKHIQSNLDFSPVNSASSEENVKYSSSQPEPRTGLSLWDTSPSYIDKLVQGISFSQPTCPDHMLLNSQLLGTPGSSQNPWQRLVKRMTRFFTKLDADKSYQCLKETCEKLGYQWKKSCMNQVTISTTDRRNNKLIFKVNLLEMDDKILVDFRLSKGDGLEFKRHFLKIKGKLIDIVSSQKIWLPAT
Chain of Receptor-type tyrosine-protein kinase FLT3 (Homo sapiens), P36888 [UNDEFINED MUTATION] (P36888 whole entry, looked up, change not shown): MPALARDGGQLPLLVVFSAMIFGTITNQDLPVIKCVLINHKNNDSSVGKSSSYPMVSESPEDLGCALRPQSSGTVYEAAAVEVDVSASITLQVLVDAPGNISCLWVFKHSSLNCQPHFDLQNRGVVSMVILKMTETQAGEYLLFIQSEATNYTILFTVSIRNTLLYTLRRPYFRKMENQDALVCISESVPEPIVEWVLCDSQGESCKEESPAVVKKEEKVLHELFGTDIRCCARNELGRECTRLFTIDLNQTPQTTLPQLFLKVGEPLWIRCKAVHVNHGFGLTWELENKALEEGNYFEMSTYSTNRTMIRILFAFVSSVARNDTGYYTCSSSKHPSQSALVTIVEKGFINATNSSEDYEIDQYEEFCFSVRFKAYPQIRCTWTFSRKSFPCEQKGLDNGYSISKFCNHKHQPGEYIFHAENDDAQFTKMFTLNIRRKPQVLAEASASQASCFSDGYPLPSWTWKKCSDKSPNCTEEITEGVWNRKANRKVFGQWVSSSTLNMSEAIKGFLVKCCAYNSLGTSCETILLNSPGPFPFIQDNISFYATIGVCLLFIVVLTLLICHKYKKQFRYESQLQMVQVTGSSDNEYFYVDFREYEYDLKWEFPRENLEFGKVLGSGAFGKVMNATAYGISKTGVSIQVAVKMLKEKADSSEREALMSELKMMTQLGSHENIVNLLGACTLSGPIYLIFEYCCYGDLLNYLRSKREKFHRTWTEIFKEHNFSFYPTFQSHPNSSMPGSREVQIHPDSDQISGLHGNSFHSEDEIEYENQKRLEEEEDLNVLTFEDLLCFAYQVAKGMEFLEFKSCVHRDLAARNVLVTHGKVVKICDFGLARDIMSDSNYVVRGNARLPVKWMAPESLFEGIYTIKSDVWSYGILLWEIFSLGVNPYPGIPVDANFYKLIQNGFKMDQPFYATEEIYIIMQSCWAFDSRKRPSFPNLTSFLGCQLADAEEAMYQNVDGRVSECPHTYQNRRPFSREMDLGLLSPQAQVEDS

Take `C=CC(=O)Nc1ccccc1Nc1nc(Nc2ccc(N3CCN(C)CC3)cc2)ncc1C(=O)Nc1c(C)cccc1Cl`: the Activity stood at 100% in [1]; 70% in [2]; 100% in test [3]; 6.9% in test [4]; 82% in test [5]; 100% in test [6]. Further, the Activity was 95% in test [7]; 100% in test [8]; 100% in test [9]; 100% in [10]; 100% in test [11]; 95% in test [12]. The Activity was 95% in test [13]; 100% in test [14]; 100% in [15]; 100% in test [16]; 0.8% in [17]; 94% in [18]. For the same compound, in the test on Mus musculus, the inhibition result was “Active”.

Values taken from ChEMBL document CHEMBL4354843, “Structure-Based Design of a Potent and Selective Covalent Inhibitor for SRC Kinase That Targets a P-Loop Cysteine” (J Med Chem, 2020).
